Source: ChEMBL document CHEMBL4428027, “3-Hydroxypyrimidine-2,4-diones as Selective Active Site Inhibitors of HIV Reverse Transcriptase-Associated RNase H: Design, Synthesis, and Biochemical Evaluations” (J Med Chem, 2016)
Calls of active or inactive are those of the source. The rule behind the calls is not given here.

Key:
[1] = molecular target: T1, Human immunodeficiency virus type 1 reverse transcriptase (Human immunodeficiency virus 1, UniProt Q72547); assay: Inhibition of RNase H activity of full length recombinant HIV1 reverse transcriptase assessed as reduction in nonspecific internal cleavage using HTS1 substrate; settings: read-out: IC50
How it was run: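 Recombinant p66/p51 RT heterodimer. Fluorescent RNA/DNA duplex substrate HTS-1 measures internal cleavage. IC50 is the mean of at least three independent experiments.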

[2] = molecular target: T1, Human immunodeficiency virus type 1 reverse transcriptase; assay: Inhibition of RNase H activity of full length recombinant HIV1 reverse transcriptase assessed as reduction in DNA 3'-end cleavage using HTS2 substrate
How it was run: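 Recombinant p66/p51 RT heterodimer. Fluorescent RNA/DNA duplex substrate HTS-2 reports DNA 3′-end-directed (polymerase-dependent) cleavage. IC50 is the mean of at least three independent experiments.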

[3] = molecular target: T1, Human immunodeficiency virus type 1 reverse transcriptase; assay: Inhibition of RNase H activity of full length recombinant HIV1 reverse transcriptase assessed as reduction in RNA 5'-end directed cleavage using HTS3 substrate
[4] = molecular target: T1, Human immunodeficiency virus type 1 reverse transcriptase; assay: Inhibition of re-constituted HIV1 reverse transcriptase RNase H domain fragment; settings: read-out: IC50
How it was run: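 Secondary check using a catalytically active, isolated HIV RNase H domain fragment (reconstituted) with duplex substrate HTS-1.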

[5] = molecular target: T1, Human immunodeficiency virus type 1 reverse transcriptase; assay: Inhibition of polymerase activity of HIV1 reverse transcriptase using poly(rA)-oligo(dT)16 and [3H]-TTP incubated for 20 mins by liquid scintillation spectrometry
How it was run: (§1)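 Reaction mix: 10 µM [3H]-TTP, 40 nM poly(rA)-oligo(dT)16, 50 mM Tris-HCl pH 7.4 (37°C), 60 mM KCl, 5 mM MgCl2. Started with 10 nM RT; 20 min at 37°C. Quenched in ice-cold 10% TCA with 20 mM sodium pyrophosphate, then glass-fibre filtered and washed with TCA and ethanol. Label incorporation read by liquid scintillation.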

[6] = Toxicity against human HeLa P4/R5 cells; format: cell-based
[7] = molecular target: Human immunodeficiency virus type 1 integrase (Human immunodeficiency virus 1, UniProt Q7ZJM1); assay: Inhibition of HIV integrase pre-incubated for 10 mins before addition of oligo-5'-biotin ATGTGGAAAATCTCTAGCA annealed with ACTGCTAGAGATTTTCCACAT 3'-Cy5) substrate
Chain of Human immunodeficiency virus type 1 integrase (Q7ZJM1 whole entry): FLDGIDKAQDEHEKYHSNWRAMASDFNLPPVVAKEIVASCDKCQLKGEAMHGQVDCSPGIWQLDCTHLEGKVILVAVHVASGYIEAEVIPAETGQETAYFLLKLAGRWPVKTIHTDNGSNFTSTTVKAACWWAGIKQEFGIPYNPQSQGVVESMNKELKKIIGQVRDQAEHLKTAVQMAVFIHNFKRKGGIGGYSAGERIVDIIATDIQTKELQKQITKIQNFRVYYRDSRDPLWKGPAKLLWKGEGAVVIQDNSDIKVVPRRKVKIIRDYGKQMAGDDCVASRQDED

[8] = system: Human immunodeficiency virus 1; assay: Antiviral activity against HIV1 infected in human HeLa P4/R5 cells assessed as reduction in viral growth pre-incubated with cells for 16 hrs followed by additional 48 hrs incubation by fluorescence-based beta-galactosidase detection assay; format: functional, organism-based
How it was run: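 P4R5 HeLa indicator cells (CD4, CXCR4, CCR5; HIV LTR-driven β-galactosidase reporter), 5×10^3 cells/well in DMEM/10% FBS with puromycin 0.5 µg/ml. Drug added 16 h before HIV exposure, then 48 h further incubation. Infection read by fluorescence-based β-galactosidase detection.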

[9] = molecular target: Human immunodeficiency virus type 1 reverse transcriptase (Human immunodeficiency virus 1) (UniProt Q72547); assay: Inhibition of HIV1 polymerase activity of reverse transcriptase using poly(rA)-oligo(dT)16 and [3H]-TTP up to 25 uM incubated for 20 mins by liquid scintillation spectrometry; how it was run: as §1

Row | SMILES | IC50 [1] [µM] | IC50 ([2]; read-out: IC50) [µM] | IC50 ([3]; read-out: IC50) [µM] | IC50 [4] [µM] | IC50 ([5]; read-out: IC50) [µM] | CC50 [6] [µM] | IC50 [7] [µM] | Activity [8] | IC50 [5] | IC50 [2] | inhibition [9] | IC50 [3]
1 | COc1ccc(-c2cccc(Nc3cc(=O)n(O)c(=O)[nH]3)c2)cc1 | 0.2 | 0.3 | 0.4 | 0.1 | 6.3 | > 25 | > 100 | inactive | – | – | – | –
2 | COc1cccc(OC)c1-c1cccc(Nc2cc(=O)n(O)c(=O)[nH]2)c1 | 0.51 | 0.7 | 0.47 | – | 1.7 | – | 1.3 | – | – | – | – | –
3 | Cn1c(Nc2cccc(-c3cccc(C#N)c3)c2)cc(=O)n(O)c1=O | 1.1 | 3.2 | 4.1 | 1 | 5 | > 25 | 7.1 | – | – | – | – | –
4 | Cn1c(Oc2ccc(-c3ccc(O)cc3)cc2)cc(=O)n(O)c1=O | 2.2 | 15 | 11 | – | – | – | 12 | – | Not Active | – | – | –
5 | Cc1noc(C)c1-c1ccc(Nc2cc(=O)n(O)c(=O)n2C)cc1 | 1.6 | 4.4 | 3.8 | – | – | – | 25 | – | Not Active | – | – | –
6 | COc1ccc(-c2ccccc2Oc2cc(=O)n(O)c(=O)n2C)cc1 | 2.3 | – | 22 | 6.4 | – | 6 | 1 | – | Not Active | Not Active | – | –
7 | COc1ccc(-c2cccc(Nc3cc(=O)n(O)c(=O)[nH]3)c2)c(OC)c1 | 0.31 | 0.54 | 2.4 | – | 3.2 | – | 1.2 | – | – | – | – | –
8 | Cc1ccc(-c2ccc(Nc3cc(=O)n(O)c(=O)[nH]3)cc2)cc1 | 0.4 | 0.7 | 0.5 | 0.4 | 5.7 | > 25 | 93 | inactive | – | – | – | –
9 | COc1cccc(-c2ccc(Nc3cc(=O)n(O)c(=O)[nH]3)cc2)c1 | – | – | – | – | – | > 25 | – | inactive | – | – | – | –
10 | Cn1c(Nc2cccc(-c3ccccc3)c2)cc(=O)n(O)c1=O | 0.85 | 3.5 | 3.4 | – | – | – | 2.2 | – | Not Active | – | – | –
11 | Cn1c(Oc2cccc(-c3cccc(O)c3)c2)cc(=O)n(O)c1=O | 0.9 | 12 | 4.3 | – | – | – | 7.1 | – | Not Active | – | – | –
12 | Cc1ccc(-c2cccc(Nc3cc(=O)n(O)c(=O)[nH]3)c2)cc1 | 0.38 | 0.45 | 0.44 | – | 3.1 | – | 44 | – | – | – | – | –
13 | Cn1c(Nc2ccc(-c3cccc(C#N)c3)cc2)cc(=O)n(O)c1=O | 1.2 | 3.7 | 3.3 | 0.9 | – | 25 | 30 | – | Not Active | – | – | –
14 | O=c1cc(Nc2cccc(-c3ccc(F)cc3)c2)[nH]c(=O)n1O | 0.2 | 0.3 | 0.3 | 0.15 | 6.6 | > 25 | > 100 | inactive | – | – | – | –
15 | COc1cccc(OC)c1-c1cccc(Nc2cc(=O)n(O)c(=O)n2C)c1 | 1.9 | 6.9 | 4.5 | 1.2 | – | 8 | – | – | Not Active | – | – | –
16 | Cn1c(Oc2ccccc2-c2ccc(C(F)(F)F)cc2)cc(=O)n(O)c1=O | 3.9 | – | 21 | 5.1 | – | 6 | – | – | Not Active | Not Active | – | –
17 | Cn1c(Nc2ccc(-c3ccc(C(F)(F)F)cc3)cc2)cc(=O)n(O)c1=O | 3.6 | 8.9 | 6.6 | 2.2 | – | 10 | – | – | Not Active | – | – | –
18 | Cc1ccc(-c2ccc(Nc3cc(=O)n(O)c(=O)n3C)cc2)cc1 | 2.7 | 6.5 | 6.6 | 1.9 | – | 5 | – | – | Not Active | – | – | –
19 | COc1cccc(-c2ccc(Oc3cc(=O)n(O)c(=O)n3C)cc2)c1 | 2 | 16 | 16 | 5.1 | – | 6 | – | – | Not Active | – | inactive | –
20 | COc1ccc(-c2ccc(Nc3cc(=O)n(O)c(=O)n3C)cc2)cc1 | – | 6.6 | 5 | 0.9 | – | 5 | 4.4 | – | Not Active | – | – | –
21 | COc1ccc(-c2cccc(Oc3cc(=O)n(O)c(=O)n3C)c2)cc1 | 0.4 | 4 | 4.7 | 1.8 | – | 2.5 | – | – | Not Active | – | – | –
22 | COc1cc(OC)cc(-c2ccc(Nc3cc(=O)n(O)c(=O)[nH]3)cc2)c1 | 0.19 | 0.32 | 0.25 | – | 0.34 | – | 35 | – | – | – | – | –
23 | COc1ccccc1-c1ccccc1Oc1cc(=O)n(O)c(=O)n1C | 8.1 | – | – | 13 | – | 8 | – | – | Not Active | Not Active | – | Not Active
24 | COc1cccc(-c2cccc(Nc3cc(=O)n(O)c(=O)n3C)c2)c1 | 0.6 | 3.5 | 4.3 | 1.7 | – | 10 | 4.6 | – | Not Active | – | – | –
25 | COc1ccc(-c2cccc(Nc3cc(=O)n(O)c(=O)n3C)c2)cc1 | 0.5 | 2.6 | 3.1 | 1.1 | 3.6 | 3 | – | – | – | – | – | –
26 | Cn1c(Oc2ccc(-c3ccccc3)cc2)cc(=O)n(O)c1=O | 1.9 | 5.3 | 6 | 2.1 | – | 5 | – | – | Not Active | – | – | –
27 | COc1ccccc1-c1cccc(Nc2cc(=O)n(O)c(=O)n2C)c1 | 1.2 | 2.1 | 3.8 | 1 | 6.6 | 6 | – | – | – | – | – | –
28 | COc1cc(OC)cc(-c2cccc(Nc3cc(=O)n(O)c(=O)n3C)c2)c1 | 0.6 | 2.8 | 4 | 1.4 | – | 10 | – | – | Not Active | – | – | –
